# Source: ChEMBL document CHEMBL3872233, “Topical Treatment of Leishmania tropica Infection Using (-)-α-Bisabolol Ointment in a Hamster Model: Effectiveness and Safety Assessment” (J Nat Prod, 2016)
# Active and inactive are the calls of the source. The calls are words filed in the database; no cut-off is given here.
# Experiments:
# Syrian golden hamster [1] = experiment: Toxicity in Syrian hamster infected with Leishmania tropica MHOM/MA/1988/LEM1314 promastigotes assessed as mean serum ALP levels at 1 % administered tropically on footpad for 3 weeks starting at week 7 post infection measured 1 week post last dose (reference value: 14.4 +/- 0.9 U/L); type: organism-based, Mesocricetus auratus; conditions: in vivo, topical_or_ocular, 168 h
# Method in brief: (§1)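 Infected hamsters were treated daily for 21 days from week 7 post-infection (ointment 1–5%, 200 mg/kg gavage, or intralesional meglumine antimoniate 2 mg SbV/kg). Clinical signs and body weight were monitored during treatment and a 7-day follow-up. After sacrifice, liver and spleen were weighed and serum ALP, ALT, creatinine, urea and AST were measured with kits, compared with untreated infected animals.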
# Leishmania tropica [2] = experiment: (§2) Antileishmanial activity against Leishmania tropica MHOM/MA/1988/LEM1314 promastigotes infected in Syrian hamster assessed as reduction in lesion thickness at 200 mg administered once daily through oral gavage for 3 weeks starting at week 7 post infection measured 1 week post last dose relative to control; type: functional; set-up: scale not given: the % may be the effect or the level left
# Method in brief: (§3)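 L. tropica stationary-phase promastigotes (3 × 10^7 in 50 μL PBS) injected into the left hind footpad. Treatment began at week 7 (+75% footpad thickness) and ran daily for 21 days, n = 10/group. Routes were 50 mg ointment on the lesion (cetyl alcohol/lanolin/petrolatum base), gavage in olive oil, or intralesional meglumine antimoniate 2 mg SbV/kg. Lesion thickness was measured weekly against base-only ointment; sacrifice was 1 week after the last dose.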
# Syrian golden hamster [3] = experiment: Toxicity in Syrian hamster infected with Leishmania tropica MHOM/MA/1988/LEM1314 promastigotes assessed as footpad edema at 200 mg/kg administered through oral gavage for 3 weeks starting at week 7 post infection measured during compound dosing or measured 1 week post last dose; type: organism-based, Mesocricetus auratus; conditions: in vivo, 168 h; method in brief: as §1
# Syrian golden hamster [4] = experiment: Toxicity in Syrian hamster infected with Leishmania tropica MHOM/MA/1988/LEM1314 promastigotes assessed as pain at 200 mg/kg administered through oral gavage for 3 weeks starting at week 7 post infection measured during compound dosing or measured 1 week post last dose; type: organism-based, Mesocricetus auratus; conditions: in vivo, 168 h
# Method in brief: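 Infected hamsters (footpad, 3 × 10^7 promastigotes) were gavaged daily for 21 days from week 7 post-infection at 200 mg/kg in olive oil, n=10.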
# Syrian golden hamster [5] = experiment: Toxicity in Syrian hamster assessed as mean serum ALP levels at 500 mg/kg administered through oral gavage for 28 days (reference value: 14.4 +/- 2 U/L); type: organism-based, Mesocricetus auratus; conditions: in vivo, 672 h
# Syrian golden hamster [6] = experiment: Toxicity in Syrian hamster infected with Leishmania tropica MHOM/MA/1988/LEM1314 promastigotes assessed as liver weight at 200 mg/kg administered through oral gavage for 3 weeks starting at week 7 post infection measured 1 week post last dose (reference value: 3.3 +/- 0.2 g); type: organism-based, Mesocricetus auratus; conditions: in vivo; method in brief: as §1
# Syrian golden hamster [7] = experiment: Toxicity in Syrian hamster assessed as mean serum ALP levels at 5 % administered tropically on footpad for 28 days (reference value: 14.4 +/- 2 U/L); type: organism-based, Mesocricetus auratus; conditions: in vivo, topical_or_ocular, 672 h
# [8] = Toxicity in po dosed dog; type: organism-based, Canis lupus familiaris; conditions: in vivo
# Syrian golden hamster [9] = experiment: Toxicity in Syrian hamster infected with Leishmania tropica MHOM/MA/1988/LEM1314 promastigotes assessed as urea levels at 5 % administered tropically on footpad for 3 weeks starting at week 7 post infection measured 1 week post last dose (reference value: 32.5 +/- 0.8 mg/dl); type: organism-based, Mesocricetus auratus; conditions: in vivo, topical_or_ocular, 168 h
# Leishmania tropica [10] = experiment: as §2, with “parasite load in liver” for “lesion thickness”, “dose by qPCR analysis” for “dose”; type: functional, tissue-based
# Method in brief: (§4)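 Hamsters were infected in the footpad and treated daily for 21 days from week 7 post-infection, n = 10/group, and sacrificed 1 week after the last dose. Footpad skin, liver and spleen DNA was assayed by L. tropica-specific TaqMan qPCR (chromosome 29 target), in triplicate with 50 ng DNA per 25 μL reaction. Load was interpolated from Ct on a calibration curve of promastigote DNA, relative to base-ointment controls.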
# Syrian golden hamster [11] = experiment: Toxicity in Syrian hamster assessed as spleen weight at 5 % administered tropically on footpad for 28 days (reference value: 179.4 +/- 19.8 mg); type: organism-based, Mesocricetus auratus; conditions: in vivo, topical_or_ocular, 672 h
# Syrian golden hamster [12] = experiment: Toxicity in Syrian hamster infected with Leishmania tropica MHOM/MA/1988/LEM1314 promastigotes assessed as mean serum ALT levels at 200 mg/kg administered through oral gavage for 3 weeks starting at week 7 post infection measured 1 week post last dose (reference value: 81.6 +/- 4.9 U/L); type: organism-based, Mesocricetus auratus; conditions: in vivo, 168 h
# Syrian golden hamster [13] = experiment: Toxicity in Syrian hamster infected with Leishmania tropica MHOM/MA/1988/LEM1314 promastigotes assessed as mean serum creatinine levels at 200 mg/kg administered through oral gavage for 3 weeks starting at week 7 post infection measured 1 week post last dose (reference value: 0.19 mg/dl); type: organism-based, Mesocricetus auratus; conditions: in vivo, 168 h
# Leishmania tropica [14] = experiment: (§5) Antileishmanial activity against Leishmania tropica MHOM/MA/1988/LEM1314 promastigotes infected in Syrian hamster assessed as reduction in parasite load in spleen at 2 mg/kg administered intralesionally once daily on footpad for 3 weeks starting at week 7 post infection measured 1 week post last dose by qPCR analysis relative to control; type: functional, organism-based; method in brief: as §4
# Syrian golden hamster [15] = experiment: Toxicity in Syrian hamster infected with Leishmania tropica MHOM/MA/1988/LEM1314 promastigotes assessed as urea levels at 1 % administered tropically on footpad for 3 weeks starting at week 7 post infection measured 1 week post last dose (reference value: 32.5 +/- 0.8 mg/dl); type: organism-based, Mesocricetus auratus; conditions: in vivo, topical_or_ocular, 168 h
# Syrian golden hamster [16] = experiment: Toxicity in Syrian hamster assessed as mean serum AST levels at 5 % administered tropically on footpad for 28 days (reference value: 83.4 +/- 4.2 U/L); type: organism-based, Mesocricetus auratus; conditions: in vivo, topical_or_ocular, 672 h
# Syrian golden hamster [17] = experiment: Toxicity in Syrian hamster infected with Leishmania tropica MHOM/MA/1988/LEM1314 promastigotes assessed as mean serum ALP levels at 200 mg/kg administered through oral gavage for 3 weeks starting at week 7 post infection measured 1 week post last dose (reference value: 14.4 +/- 0.9 U/L); type: organism-based, Mesocricetus auratus; conditions: in vivo, 168 h
# Syrian golden hamster [18] = experiment: Toxicity in Syrian hamster assessed as spleen weight at 500 mg/kg administered through oral gavage for 28 days (reference value: 179.4 +/- 19.8 mg); type: organism-based, Mesocricetus auratus; conditions: in vivo, 672 h
# Leishmania tropica [19] = experiment: as §2, with “amastigote levels in foodpad skin macerate” for “lesion thickness”, “by Giemsa staining-based method” for “relative to control”; type: functional
# Syrian golden hamster [20] = experiment: Toxicity in Syrian hamster assessed as urea levels at 5 % administered tropically on footpad for 28 days (reference value: 33.2 +/- 2.8 mg/dl); type: organism-based, Mesocricetus auratus; conditions: in vivo, topical_or_ocular, 672 h
# Syrian golden hamster [21] = experiment: Toxicity in Syrian hamster infected with Leishmania tropica MHOM/MA/1988/LEM1314 promastigotes assessed as mean serum creatinine levels at 1 % administered tropically on footpad for 3 weeks starting at week 7 post infection measured 1 week post last dose (reference value: 0.19 mg/dl); type: organism-based, Mesocricetus auratus; conditions: in vivo, topical_or_ocular, 168 h
# Leishmania tropica [22] = experiment: as §2, with “2.5 %” for “200 mg”, “tropically on footpad” for “through oral gavage”; type: functional; set-up: scale not given: the % may be the effect or the level left; method in brief: as §3
# Syrian golden hamster [23] = experiment: Toxicity in Syrian hamster infected with Leishmania tropica MHOM/MA/1988/LEM1314 promastigotes assessed as liver weight at 5 % administered tropically on footpad for 3 weeks starting at week 7 post infection measured 1 week post last dose (reference value: 3.3 +/- 0.2 g); type: organism-based, Mesocricetus auratus; conditions: in vivo, topical_or_ocular, 168 h; method in brief: as §1
# Leishmania tropica [24] = experiment: as §5, with “liver” for “spleen”, “5 %” for “2 mg/kg”, “administered” for “administered intralesionally”, “daily tropically” for “daily”; type: functional, tissue-based; method in brief: as §4
# Leishmania tropica [25] = experiment: as §5, with “foodpad skin” for “spleen”, “1 %” for “2 mg/kg”, “administered” for “administered intralesionally”, “daily tropically” for “daily”; type: functional; set-up: scale not given: the % may be the effect or the level left; method in brief: as §4
structure (smiles),measurement,setting,value
CC(C)=CCC[C@](C)(O)[C@@H]1CC=C(C)CC1 [LEVOMENOL],Activity,Syrian golden hamster [1],13 U/L
same,Activity,Leishmania tropica [2],62.5%
same,Activity,Syrian golden hamster [3],Non-Toxic
same,Activity,Syrian golden hamster [4],Non-Toxic
same,Activity,Syrian golden hamster [5],14.7 U/L
same,Activity,Syrian golden hamster [6],3 g
same,Activity,Syrian golden hamster [7],14.1 U/L
same,LOAEL,[8],2 mL/kg
same,Activity,Syrian golden hamster [9],34.2 mg/dL
same,Activity,Leishmania tropica [10],Active
same,Activity,Syrian golden hamster [11],180.2 mg
same,Activity,Syrian golden hamster [12],81.6 U/L
same,Activity,Syrian golden hamster [13],0.2 mg/dL
same,Activity,Leishmania tropica [14],Active
same,Activity,Syrian golden hamster [15],33.7 mg/dL
same,Activity,Syrian golden hamster [16],83.4 U/L
same,Activity,Syrian golden hamster [17],12.9 U/L
same,Activity,Syrian golden hamster [18],181.2 mg
same,Activity,Leishmania tropica [19],Active
same,Activity,Syrian golden hamster [20],33.9 mg/dL
same,Activity,Syrian golden hamster [21],0.22 mg/dL
same,Activity,Leishmania tropica [22],56.4%
same,Activity,Syrian golden hamster [23],3.2 g
same,Activity,Leishmania tropica [24],Active
same,Activity,Leishmania tropica [25],56%
